Experiments:
ACHN = assay: Antiproliferative activity against human ACHN cells assessed as cell growth at 10 uM incubated for 48 hrs by SRB assay relative to control; type: functional; settings: read-out: Activity
Method in brief: (§1)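 Single-concentration screen at 10 μM run by NCI on its NCI-60 human tumour panel (blood, lung, colon, CNS, melanoma, ovary, kidney, prostate, breast), following the NCI-60 published methodology. Read-out is growth percent relative to untreated cells.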

[1] = Cytotoxicity against human HS5 cells assessed as inhibition of cell growth incubated for 72 hrs by alamar blue assay; type: toxicity, cell-based
Method in brief: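 Cells were grown in IMDM with 20% FBS and penicillin/streptomycin at 37 °C in 5% CO2. Drug-treated cells were incubated 72 h. Alamar blue (1 mM solution) was then added for 5–6 h, and fluorescence read at 530/590 nm.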

SNB-19 = assay: Antiproliferative activity against human SNB-19 cells assessed as cell growth at 10 uM incubated for 48 hrs by SRB assay relative to control; type: functional; settings: read-out: Activity
Method in brief: (§2)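 NCI-60 single-dose screen: compounds tested at 10 μM, and growth percent of each cell line calculated. The full method follows the NCI DTP protocol.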

SF-539 = assay: Antiproliferative activity against human SF-539 cells assessed as cell growth at 10 uM incubated for 48 hrs by SRB assay relative to control; type: functional; settings: read-out: Activity; method in brief: as §1
HOP-92 = assay: Antiproliferative activity against human HOP-92 cells assessed as cell growth at 10 uM incubated for 48 hrs by SRB assay relative to control; type: functional; settings: read-out: Activity; method in brief: as §1
NCI-H460 = assay: Antiproliferative activity against human NCI-H460 cells assessed as cell growth at 10 uM incubated for 48 hrs by SRB assay relative to control; type: functional; settings: read-out: Activity; method in brief: as §1
MCF7 = assay: Antiproliferative activity against human MCF7 cells assessed as cell growth at 10 uM incubated for 48 hrs by SRB assay relative to control; type: functional; settings: read-out: Activity; method in brief: as §1
COLO 205 = assay: Antiproliferative activity against human COLO 205 cells assessed as cell growth at 10 uM incubated for 48 hrs by SRB assay relative to control; type: functional; settings: read-out: Activity; method in brief: as §1
MDA-MB-468 = assay: Antiproliferative activity against human MDA-MB-468 cells assessed as cell growth at 10 uM incubated for 48 hrs by SRB assay relative to control; type: functional; settings: read-out: Activity; method in brief: as §1
HCC 2998 = assay: Antiproliferative activity against human HCC 2998 cells assessed as cell growth at 10 uM incubated for 48 hrs by SRB assay relative to control; type: functional; settings: read-out: Activity; method in brief: as §1
SNB-75 = assay: Antiproliferative activity against human SNB-75 cells assessed as cell growth at 10 uM incubated for 48 hrs by SRB assay relative to control; type: functional; settings: read-out: Activity; method in brief: as §2
SW-620 = assay: Antiproliferative activity against human SW620 cells assessed as cell growth at 10 uM incubated for 48 hrs by SRB assay relative to control; type: functional; settings: read-out: Activity; method in brief: as §2
HT-29 = assay: Antiproliferative activity against human HT-29 cells assessed as cell growth at 10 uM incubated for 48 hrs by SRB assay relative to control; type: functional; settings: read-out: Activity; method in brief: as §1
HCT-15 = assay: Antiproliferative activity against human HCT-15 cells assessed as cell growth at 10 uM incubated for 48 hrs by SRB assay relative to control; type: functional; settings: read-out: Activity; method in brief: as §1
SK-MEL-2 = assay: Antiproliferative activity against human SK-MEL-2 cells assessed as cell growth at 10 uM incubated for 48 hrs by SRB assay relative to control; type: functional; settings: read-out: Activity; method in brief: as §1
OVCAR-5 = assay: Antiproliferative activity against human OVCAR-5 cells assessed as cell growth at 10 uM incubated for 48 hrs by SRB assay relative to control; type: functional; settings: read-out: Activity; method in brief: as §1
Malme-3M = assay: Antiproliferative activity against human Malme-3M cells assessed as cell growth at 10 uM incubated for 48 hrs by SRB assay relative to control; type: functional; settings: read-out: Activity; method in brief: as §1
SF-295 = assay: Antiproliferative activity against human SF-295 cells assessed as cell growth at 10 uM incubated for 48 hrs by SRB assay relative to control; type: functional; settings: read-out: Activity; method in brief: as §1
UACC-62 = assay: Antiproliferative activity against human UACC-62 cells assessed as cell growth at 10 uM incubated for 48 hrs by SRB assay relative to control; type: functional; settings: read-out: Activity; method in brief: as §2
BT-549 = assay: Antiproliferative activity against human BT-549 cells assessed as cell growth at 10 uM incubated for 48 hrs by SRB assay relative to control; type: functional; settings: read-out: Activity; method in brief: as §1
U-266 = assay: cells; type: functional, cell-based; settings: Homo sapiens, U-266, 72 h
HL-60 = assay: Antiproliferative activity against human HL-60 cells assessed as cell growth at 10 uM incubated for 48 hrs by SRB assay relative to control; type: functional; settings: read-out: Activity; method in brief: as §1
M14 = assay: Antiproliferative activity against human M14 cells assessed as cell growth at 10 uM incubated for 48 hrs by SRB assay relative to control; type: functional; settings: read-out: Activity; method in brief: as §1
HCT-116 = assay: Antiproliferative activity against human HCT-116 cells assessed as cell growth at 10 uM incubated for 48 hrs by SRB assay relative to control; type: functional; settings: read-out: Activity; method in brief: as §1
CCRF-CEM = assay: Antiproliferative activity against human CCRF-CEM cells assessed as cell growth at 10 uM incubated for 48 hrs by SRB assay relative to control; type: functional; settings: read-out: Activity; method in brief: as §1
A549 = assay: Antiproliferative activity against human A549 cells assessed as cell growth at 10 uM incubated for 48 hrs by SRB assay relative to control; type: functional; settings: read-out: Activity; method in brief: as §1

In the case of `O=C1CN(Cc2ccc(C(=O)NO)cc2)C(=O)[C@@H](Cc2c[nH]c3ccccc23)N1`, the growth at 10 µM (ACHN) is reported as 104%, the IC50 at 72 hrs [1] is reported as > 100 µM and the growth at 10 µM (SNB-19) is reported as 96.8%. The growth at 10 µM (SF-539) was 107%, the growth at 10 µM (HOP-92) was 104% and the growth at 10 µM (NCI-H460) was 104%. It also gave a growth at 10 µM (MCF7) of 96.7%, a growth at 10 µM (COLO 205) of 120% and a growth at 10 µM (MDA-MB-468) of 107%. The growth at 10 µM (HCC 2998) was 103%, the growth at 10 µM (SNB-75) was 94.5% and the growth at 10 µM (SW-620) was 103%. The growth at 10 µM (HT-29) was 104%, the growth at 10 µM (HCT-15) was 103% and the growth at 10 µM (SK-MEL-2) was 113%. The growth at 10 µM (OVCAR-5) was 107%, the growth at 10 µM (Malme-3M) was 94.6% and the growth at 10 µM (SF-295) was 105%. It also gave a growth at 10 µM (UACC-62) of 95.5%, a growth at 10 µM (BT-549) of 98.2% and an IC50 (U-266) of 43.2 µM. It also gave a growth at 10 µM (HL-60) of 126%, a growth at 10 µM (M14) of 94.2% and a growth at 10 µM (HCT-116) of 54.9%. The growth at 10 µM (CCRF-CEM) was 103% and the growth at 10 µM (A549) was 96.6%.

For `O=C(NO)c1ccc(CN2CC(=O)N(Cc3ccccc3)[C@H](Cc3ccccc3)C2=O)cc1`, the growth at 10 µM (ACHN) was 90.6%, the IC50 at 72 hrs [1] was > 100 µM and the growth at 10 µM (SNB-19) was 85.4%. The growth at 10 µM (SF-539) was 87.3%, the growth at 10 µM (HOP-92) was 102% and the growth at 10 µM (NCI-H460) was 81.6%. The growth at 10 µM (MCF7) was 82.9%, the growth at 10 µM (COLO 205) was 89.2% and the growth at 10 µM (MDA-MB-468) was 79.9%. The growth at 10 µM (HCC 2998) was 85.9%, the growth at 10 µM (SNB-75) was 69.4% and the growth at 10 µM (SW-620) was 94.1%. It also gave a growth at 10 µM (HT-29) of 87.9%, a growth at 10 µM (HCT-15) of 74.3% and a growth at 10 µM (SK-MEL-2) of 99.4%. The growth at 10 µM (OVCAR-5) was 97.8%, the growth at 10 µM (Malme-3M) was 77.1% and the growth at 10 µM (SF-295) was 100%. The growth at 10 µM (UACC-62) was 87.5%, the growth at 10 µM (BT-549) was 103% and the IC50 (U-266) was 25.9 µM. The growth at 10 µM (HL-60) was 102%, the growth at 10 µM (M14) was 90.4% and the growth at 10 µM (HCT-116) was 84.1%. The growth at 10 µM (CCRF-CEM) was 72% and the growth at 10 µM (A549) was 95.1%.
